GRIN3A LBD mod – NR3A (human) ligand-binding domain modulation. AID 1259313. Tm shift relative to glycine control, % at 25 µM. 340,000 compounds, 2.5% hits. NR3A LBD differential scanning fluorimetry, Tm shift; 0% = protein alone, 100% = glycine-bound protein;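 active = melting temperature shift of at least 10% of the positive control shift, at one fixed dose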
aDG glyco up – alpha-DG glycosylation activation. Pro5-aDG cells, alpha-DG glycosylation AlphaScreen (IIH6); 0% Pro5, 100% B10-LARGE cell signal. activation, % at 10 µM. 360,000 compounds, 0.22% hits. AID 624168;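 active = activation of at least 8% versus controls, or a plate z-score of at least 8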;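 also: Pro5 are CHO cells carrying HIG-tagged alpha-DG that lacks glycosylation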
UPR CHOP act – apoptotic UPR (CHOP) activation; activation, % at 10 µM; AID 449763; CHO-CHOP luciferase reporter, luminescence; percent of tunicamycin response over DMSO baseline; 330,000 compounds, 0.34% hits;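 active = at 10 µM dose, activation of 40% or more, normalized to positive control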;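 also: 100% = tunicamycin at 10 µg/mL and 0% = DMSO alone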
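System: CHO-CHOP luciferase reporter cell line | Buffer or medium: F12 medium containing 10% fetal bovine serum | Doses: One dose, 10 µM in 0.5% DMSO | Times: 6 h compound exposure at 37 °C after overnight seeding | Signal: Luciferase luminescence | Read-out: % activation vs tunicamycin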
MPTP block – permeability transition pore inhibition. isolated mouse mitochondria, Ca2+ swelling absorbance, 30 min. inhibition, % at 10 µM. 360,000 compounds, 1.4% hits. AID 602449;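 active = inhibition of 50% or more, scaled per plate between neutral and stimulator controls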;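 also: 0% = DMSO wells given calcium and 100% = 1 mM EGTA wells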
XBP1 UPR activ – adaptive UPR (XBP1) activation. AID 463104. CHO-XBP1 luciferase reporter, IRE1-XBP1 UPR activation, luminescence; percent of tunicamycin response, DMSO as zero. activation, % at 20 µM. 330,000 compounds, 0.33% hits;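 active = versus positive control, 20 µM dose yields 30% or more activation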;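 also: 100% = tunicamycin at 10 µg/mL and 0% = DMSO only wells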
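Material: IRE1-XBP1 luciferase reporter CHO line / Quantity: one thousand reporter cells per well / Buffer or medium: F12 with 10% serum / Compound: 20 µM single concentration, DMSO 1% / Times: 6 h treatment, 37 °C / Detection: Steady-Glo luciferase glow luminescence, 10 min after reagent addition / Benchmarks: tunicamycin high, DMSO low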
CHOP inh – inhibitors of CHOP induction in ER stress response; CHO-K1 CHOP-promoter luciferase, tunicamycin-induced, 15-18 h; inhibition, % at 10 µM; 220,000 compounds, 3.8% hits; AID 2732;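 active = compounds that reduced the stress-induced luciferase reporter signal by more than about 70% of percent inhibition, limit read from the data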;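 also: 0% = tunicamycin plus vehicle and 100% = wells without tunicamycin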
CHOP confirm – confirmation of CHOP induction inhibitors; inhibition, % at 10 µM; AID 504437; 2,100 compounds, 45% hits; shares compounds with CHOP inh; CHO-CHOP promoter luciferase reporter, tunicamycin-induced, luminescence;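 active = mean of three repeat readings of reporter signal inhibition above a set limit, cut at about 70% in these data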;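 also: 0% = tunicamycin plus vehicle and 100% = wells lacking tunicamycin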
Numbers without * were called inactive; x = no result shown. In the library only some 5.6% were active in any assay of this set; here they are far more common.

SMILES	GRIN3A LBD mod	aDG glyco up	UPR CHOP act	MPTP block	XBP1 UPR activ	CHOP inh	CHOP confirm
COCc1cc(=O)[nH]c(/N=C(\N)Nc2cccc(Cl)c2)n1	-2	0	0	0	-4	-6	x
O=C(Nc1cc(S(=O)(=O)N2CCCCC2)ccc1Cl)c1ccncc1	-3	0	0	0	-3	x	x
CC(OC(=O)Cc1cccc(C(F)(F)F)c1)C(=O)Nc1ccc(Cl)cn1 (stereo not given)	2	0	-2	-1	-2	x	x
CCCOc1c(Cl)cc(/C=N/O)cc1OCC	-1	0	-1	2	0	102*	-21
O=C(NC1CC1)C1CCN(C2CCN(C(=O)/C=C/c3ccc(F)cc3)CC2)CC1	-2	0	1	2	-3	22	x
CCNC(=S)N/N=C/c1cccc(OCc2c(F)cccc2Cl)c1	-7	1	3	2	2	42	x
C=CCn1c(COc2ccccc2)nnc1SC(C)C(=O)N/N=C/c1cc(Cl)ccc1O (stereo not given)	-4	1	-4	2	-3	97*	128*
O=[N+]([O-])c1ccc(/C=N/N=C/c2ccc([N+](=O)[O-])o2)o1	2	-1	x	0	x	108*	134*
Cc1cc(C(C)(C)C)cc(S(=O)(=O)Nc2cccc(C(=O)O)c2)c1C	3	0	-1	-2	-1	18	x
CC1C(c2ccccc2)=Nn2c(=O)n(-c3ccccc3)c(=O)n21 (stereo not given)	x	2	x	0	x	x	x
NS(=O)(=O)c1ccc(NC(=O)CSc2nnc3n2CCCCC3)cc1	-1	0	1	0	-1	x	x
CCCCc1ccc(Nc2nc(CCC)cc(=O)[nH]2)cc1	1	2	1	12	2	107*	98*
N#C/C(=C/c1cccc(O)c1)C(=O)NCc1ccc(Cl)cc1	-5	0	4	0	-4	x	x
Cc1nc(SCC(=O)Nc2ccc(F)cc2)c2oc3ccccc3c2n1	2	0	-5	-6	6	106*	19
Cc1ccc(-c2nnn(CC(=O)N(Cc3ccco3)C(C(=O)NC3CCCC3)c3cccs3)n2)o1 (stereo not given)	3	0	2	-3	0	-3	x
COc1ccc(-c2cnc(OC(C)(C)C)nc2OC(C)(C)C)cc1OC	0	1	-1	0	3	106*	89*
O=C(Nc1nccs1)c1sc2ccccc2c1Cl	-19	0	0	6	-7	24	x
O=C(CSc1nnc(SCc2cccc3ccccc23)s1)N=Nc1c(O)[nH]c2ccccc12	x	x	x	x	x	97*	15
COc1cccc(N(C(=O)CS(=O)CC(=O)Nc2ccc(F)cc2)C(C(=O)NC2CCCCC2)c2cccs2)c1 (stereo not given)	-1	0	1	-1	-6	100*	51
CCOc1ccc(-c2cc(CCCC(=O)NCCc3ccccc3)no2)cc1	-17	1	-2	4	1	69	x
O=C(c1ccc(Cn2cc([N+](=O)[O-])cn2)o1)N1N=C(C(F)F)CC1(O)C(F)F (stereo not given)	0	0	0	0	-2	27	x
CCOc1ccc(/C=N/NC(=O)c2cc(-c3ccco3)nc3ccccc23)cc1	-11	0	5	-1	28	104*	95*
CC(C)C[C@H]1COc2cccc(N3CCC[C@H]3CO)c2S(=O)(=O)N1	x	0	x	1	x	x	x
Cc1nc2ccc(NC(=O)c3cc([N+](=O)[O-])cc([N+](=O)[O-])c3Cl)cc2s1	18*	0	x	7	x	107*	6
CCC(=O)Nc1nc(-c2ccccc2)ns1	-1	0	4	14	3	2	x
SMILES	GRIN3A LBD mod	aDG glyco up	UPR CHOP act	MPTP block	XBP1 UPR activ	CHOP inh	CHOP confirm
CN(C)NC(=S)Nc1cccc(C(F)(F)F)c1	0	0	0	-2	2	20	x
CON(C)S(=O)(=O)NC(=O)C1=C(N2CCCC2)COC1=O	2	0	2	-1	-2	x	x
CC(NC(=O)Nc1ccccc1F)C(C)(C)C (stereo not given)	-1	0	-3	2	2	1	x
C#CCn1c2ccccc2c2nc3ccccc3nc21	-3	0	4	1	3	x	x
CCC(=O)c1cn(CC(=O)Nc2cccc(C)c2C)c2ccccc12	1	0	2	3	1	x	x
O=C(NCc1ccccn1)c1ccc(CNS(=O)(=O)c2ccc(F)cc2)cc1	8	0	2	0	-4	-2	x
C[C@@H]1CCCCO[C@@H](CN(C)S(=O)(=O)c2ccccc2)[C@@H](C)CN([C@H](C)CO)C(=O)c2cc(NS(=O)(=O)c3ccc(F)cc3)ccc2O1	x	0	x	1	x	x	x
COc1ccc2c(c1)c1ncn(CCN3CCCC3)c(=O)c1n2C	0	0	-2	0	4	101*	18
O=C(CN1C(=O)NC2(CCOc3ccccc32)C1=O)c1ccc(Br)cc1 (stereo not given)	-1	0	6	0	-3	x	x
Cc1cc(Cl)ccc1OCc1n[nH]c(=S)n1C1CCCCC1	-6	0	-1	4	-2	103*	119*
CC(C)Cn1c(=O)c2ccccc2c2ccccc2c1=O	-1	0	-2	3	-5	103*	-9
COc1cc(Cl)c(C)cc1NC(=O)COC(=O)c1cc[n+]([O-])cc1	-1	2	-1	0	0	5	x
Cc1cc(Nc2ccccc2)nc(-c2ccccc2O)n1	11*	0	3	3	5	96*	100*
CC(C)CC(=O)/C(=C\c1ccc(Cl)cc1Cl)n1cncn1	1	1	x	1	x	109*	3
O=C(NC(c1ccccc1)c1cc(Cl)c2cccnc2c1O)c1cccnc1 (stereo not given)	x	x	13	x	4	104*	104*
CC(C)(C)C(=O)NC(=S)NCc1ccccc1	-1	0	-2	-4	-1	8	x
C=C(C)Cn1c(N2CCC(Cc3ccccc3)CC2)nc2c1c(=O)[nH]c(=O)n2C	-5	1	2	3	0	99*	125*
CCOC(=O)C1(Cc2ccc(OC)cc2)CCN(C(=O)C2=CCCC2)CC1	0	1	1	1	2	102*	14
CC(C)=CCC[C@H](C)C[C@@H]1Cc2[nH][nH]c(=O)c2[C@H](c2ccc(Cl)cc2)O1	x	0	x	3	x	x	x
COc1ccc(NC(=O)/C(Cl)=C(/Cl)S(=O)(=O)Cc2ccc(C)cc2)cn1	-2	-1	x	0	x	x	118*
O=C(N/N=C/c1c(Nc2cccc(C(F)(F)F)c2)nc2ccccn2c1=O)c1ccccc1	x	x	x	x	x	22	x
O=C(CNc1ccc2ccccc2c1)N/N=C/c1ccncc1	-1	0	0	0	-4	x	x
